# Laboratory results from ChEMBL document CHEMBL4387713, “Galloyl Carbohydrates with Antiangiogenic Activity Mediated by Capillary Morphogenesis Gene 2 (CMG2) Protein Binding” (J Med Chem, 2019).
# pIC50: −log10 of the molar value.
# Target: Anthrax toxin receptor 2 (Homo sapiens, UniProt P58335, C178A/R40C)
# Assay: Inhibition of AF488-labelled PA binding to AF546- labelled GST-tagged CMG2 R40C/C178A double mutant (unknown origin) expressed in Escherichia coli BL21 DE3 measured after 4 hrs by FRET assay
# Conditions: not given
# Anthrax toxin receptor 2, sequence (P58335 whole entry, looked up, stated change not applied): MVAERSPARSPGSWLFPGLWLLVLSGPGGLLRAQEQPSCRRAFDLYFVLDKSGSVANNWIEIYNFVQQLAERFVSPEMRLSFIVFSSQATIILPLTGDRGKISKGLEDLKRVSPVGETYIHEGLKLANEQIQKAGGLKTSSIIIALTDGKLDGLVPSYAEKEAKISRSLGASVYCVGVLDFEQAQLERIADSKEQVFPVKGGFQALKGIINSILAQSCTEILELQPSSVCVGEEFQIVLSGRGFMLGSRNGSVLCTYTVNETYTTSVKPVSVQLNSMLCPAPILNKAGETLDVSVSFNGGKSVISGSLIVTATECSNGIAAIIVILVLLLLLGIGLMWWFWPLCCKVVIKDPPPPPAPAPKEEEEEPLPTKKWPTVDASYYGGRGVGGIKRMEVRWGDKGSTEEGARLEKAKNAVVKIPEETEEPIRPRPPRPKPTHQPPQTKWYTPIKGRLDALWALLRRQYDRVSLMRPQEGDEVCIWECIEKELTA
row,SMILES,pIC50
1,O=C(OC[C@H]1O[C@@H](OC(=O)c2cc(O)c(O)c(O)c2)[C@@H](OC(=O)c2cc(O)c(O)c(O)c2)[C@@H](OC(=O)c2cc(O)c(O)c(O)c2)[C@@H]1OC(=O)c1cc(O)c(O)c(O)c1)c1cc(O)c(O)c(O)c1,7.24
2,O=C(OC[C@H]1O[C@H](OC(=O)c2cc(O)c(O)c(O)c2)[C@@H](OC(=O)c2cc(O)c(O)c(O)c2)[C@@H](OC(=O)c2cc(O)c(O)c(O)c2)[C@@H]1OC(=O)c1cc(O)c(O)c(O)c1)c1cc(O)c(O)c(O)c1,7.00
3,O=C(O[C@@H]1OC[C@@H](OC(=O)c2cc(O)c(O)c(O)c2)[C@@H](OC(=O)c2cc(O)c(O)c(O)c2)[C@H]1OC(=O)c1cc(O)c(O)c(O)c1)c1cc(O)c(O)c(O)c1,< 5.00
4,O=C(OC[C@H]1O[C@H](O[C@H]2O[C@H](COC(=O)c3ccc(O)c(O)c3O)[C@@H](OC(=O)c3ccc(O)c(O)c3O)[C@H](OC(=O)c3ccc(O)c(O)c3O)[C@H]2OC(=O)c2ccc(O)c(O)c2O)[C@@H](OC(=O)c2ccc(O)c(O)c2O)[C@@H](OC(=O)c2ccc(O)c(O)c2O)[C@@H]1OC(=O)c1ccc(O)c(O)c1O)c1ccc(O)c(O)c1O,< 5.00
5,O=C(OC[C@H]1O[C@H](O[C@H]2[C@H](OC(=O)c3ccc(O)c(O)c3O)[C@@H](OC(=O)c3ccc(O)c(O)c3O)[C@H](OC(=O)c3ccc(O)c(O)c3O)O[C@@H]2COC(=O)c2ccc(O)c(O)c2O)[C@H](OC(=O)c2ccc(O)c(O)c2O)[C@@H](OC(=O)c2ccc(O)c(O)c2O)[C@@H]1OC(=O)c1ccc(O)c(O)c1O)c1ccc(O)c(O)c1O,5.93
6,O=C(OC[C@H]1O[C@H](OC(=O)c2ccc(O)c(O)c2O)[C@@H](OC(=O)c2ccc(O)c(O)c2O)[C@@H](OC(=O)c2ccc(O)c(O)c2O)[C@@H]1OC(=O)c1ccc(O)c(O)c1O)c1ccc(O)c(O)c1O,< 5.00
7,O=C(OC[C@H]1O[C@H](O[C@H]2O[C@H](COC(=O)c3cc(O)c(O)c(O)c3)[C@@H](OC(=O)c3cc(O)c(O)c(O)c3)[C@H](OC(=O)c3cc(O)c(O)c(O)c3)[C@H]2OC(=O)c2cc(O)c(O)c(O)c2)[C@@H](OC(=O)c2cc(O)c(O)c(O)c2)[C@@H](OC(=O)c2cc(O)c(O)c(O)c2)[C@@H]1OC(=O)c1cc(O)c(O)c(O)c1)c1cc(O)c(O)c(O)c1,< 5.00
8,O=C(OC[C@H]1OC(O)[C@H](OC(=O)c2cc(O)c(O)c(O)c2)[C@@H](OC(=O)c2cc(O)c(O)c(O)c2)[C@H]1OC(=O)c1cc(O)c(O)c(O)c1)c1cc(O)c(O)c(O)c1 (stereo partly drawn),6.78
9,O=C(OC[C@H]1OC(OC(=O)c2ccc(O)c(O)c2O)[C@H](OC(=O)c2ccc(O)c(O)c2O)[C@@H](OC(=O)c2ccc(O)c(O)c2O)[C@@H]1OC(=O)c1ccc(O)c(O)c1O)c1ccc(O)c(O)c1O (stereo partly drawn),5.47
10,O=C(OC[C@H]1O[C@H](O[C@H]2[C@H](OC(=O)c3cc(O)c(O)c(O)c3)[C@@H](OC(=O)c3cc(O)c(O)c(O)c3)[C@H](OC(=O)c3cc(O)c(O)c(O)c3)O[C@@H]2COC(=O)c2cc(O)c(O)c(O)c2)[C@H](OC(=O)c2cc(O)c(O)c(O)c2)[C@@H](OC(=O)c2cc(O)c(O)c(O)c2)[C@@H]1OC(=O)c1cc(O)c(O)c(O)c1)c1cc(O)c(O)c(O)c1,< 5.00
11,O=C(O[C@H]1OC[C@@H](OC(=O)c2ccc(O)c(O)c2O)[C@@H](OC(=O)c2ccc(O)c(O)c2O)[C@H]1OC(=O)c1ccc(O)c(O)c1O)c1ccc(O)c(O)c1O,< 5.00
12,O=C(OC[C@H]1O[C@@H](OC(=O)c2ccc(O)c(O)c2O)[C@@H](OC(=O)c2ccc(O)c(O)c2O)[C@@H](OC(=O)c2ccc(O)c(O)c2O)[C@@H]1OC(=O)c1ccc(O)c(O)c1O)c1ccc(O)c(O)c1O,6.88
13,O=C(O[C@@H]1OC[C@@H](OC(=O)c2ccc(O)c(O)c2O)[C@@H](OC(=O)c2ccc(O)c(O)c2O)[C@H]1OC(=O)c1ccc(O)c(O)c1O)c1ccc(O)c(O)c1O,< 5.00
14,"O=C(OCC(OC(=O)c1ccc(O)c(O)c1O)[C@@H]1O[C@H](OC(=O)c2ccc(O)c(O)c2O)[C@H](OC(=O)c2ccc(O)c(O)c2O)[C@H]1OC(=O)c1ccc(O)c(O)c1O)c1ccc(O)c(O)c1O (single isomer, unassigned)",< 5.00
15,O=C(OC[C@H]1O[C@@H](OC(=O)c2cc(O)c(O)c(O)c2)[C@H](OC(=O)c2cc(O)c(O)c(O)c2)[C@@H](OC(=O)c2cc(O)c(O)c(O)c2)[C@@H]1OC(=O)c1cc(O)c(O)c(O)c1)c1cc(O)c(O)c(O)c1 [PENTAGALLOYL GLUCOSE],6.22

# System: EA.hy 926
# Assay: Antimigratory activity in human EAhy926 cells measured at 10 mins interval for 12 hrs by time-lapse transmitted light microscopy
# Conditions: not given
row,SMILES,pIC50
1,O=C(OC[C@H]1O[C@@H](OC(=O)c2cc(O)c(O)c(O)c2)[C@@H](OC(=O)c2cc(O)c(O)c(O)c2)[C@@H](OC(=O)c2cc(O)c(O)c(O)c2)[C@@H]1OC(=O)c1cc(O)c(O)c(O)c1)c1cc(O)c(O)c(O)c1,6.40 to 6.44

# System: Mus musculus
# Assay: Inhibition of basic fibroblast growth factor-induced corneal angiogenesis in C57BL/6J mouse assessed as decrease in vessel area at 10 mg/kg administered intraperitoneally measured on 6th postoperative day relative to control
# Assay type: functional
# Conditions: ip
# Summary of the method: (§1)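 C57BL/6J mice given 80 ng bFGF slow-release pellets in the cornea about 1.0 mm from the temporal limbus. Compound diluted 5:1 in saline, 10 mg/kg/day ip. Vehicle is DMSO/NMP/Tween/Cremophor in saline. Vessel area compared with vehicle by t-test (vehicle n = 9, treated n = 10). Body weight followed against vehicle-treated mice.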
row,SMILES,inhibition in vivo at 10 mg/kg
1,O=C(OC[C@H]1O[C@@H](OC(=O)c2cc(O)c(O)c(O)c2)[C@@H](OC(=O)c2cc(O)c(O)c(O)c2)[C@@H](OC(=O)c2cc(O)c(O)c(O)c2)[C@@H]1OC(=O)c1cc(O)c(O)c(O)c1)c1cc(O)c(O)c(O)c1,20%

# System: not listed separately
# Assay: Toxicity in C57BL/6J mouse assessed as body weight loss at 10 mg/kg, ip
# Assay type: organism-based
# Conditions: in vivo
# Summary of the method: as §1
row,SMILES,Activity
1,O=C(OC[C@H]1O[C@@H](OC(=O)c2cc(O)c(O)c(O)c2)[C@@H](OC(=O)c2cc(O)c(O)c(O)c2)[C@@H](OC(=O)c2cc(O)c(O)c(O)c2)[C@@H]1OC(=O)c1cc(O)c(O)c(O)c1)c1cc(O)c(O)c(O)c1,Non-Toxic
